# Compound activity from PubChem.
# SENP1 FRET inh = inhibitors of human SENP1 SUMO protease catalytic domain; recombinant SENP1 catalytic domain, CyPet-SUMO1-YPet FRET cleavage; AID 624204; Q9P0U3; 360,000 compounds, 0.21% hits; inhibition, % at 10 µM;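 active = inhibition at least 30% at 10 µM, raw YFP signal under a set limit, fluorescence ratio 0.5 to 1.5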;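 note: 0% = enzyme with DMSO and 100% = no enzyme wells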
# Target sequence (Q9P0U3 419-644 limits assumed): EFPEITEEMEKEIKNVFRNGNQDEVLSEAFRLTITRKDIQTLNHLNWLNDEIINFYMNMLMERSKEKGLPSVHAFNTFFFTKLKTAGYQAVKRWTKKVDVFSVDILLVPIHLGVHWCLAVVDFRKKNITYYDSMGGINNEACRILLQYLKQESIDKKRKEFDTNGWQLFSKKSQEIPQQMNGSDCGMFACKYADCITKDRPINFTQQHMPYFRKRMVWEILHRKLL
#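 System: Recombinant human SENP1 catalytic domain, His6-tagged | Incubation: Enzyme reaction for 50 min at room temperature, dark | Medium: Tris pH 8 with BME, BSA, NP40 and catalase | Also added: 25 nM SUMO1 FRET substrate | Compound: 10 µM single point, 0.5% DMSO | Measured by: FRET fluorescence in CFP and YFP emission channels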
# SENP6 block = SENP6 protease inhibition | Q9GZR1 | Recombinant SENP6 catalytic domain, aminoluciferin luminescence | inhibition, % at 10 µM | 330,000 compounds, 1.8% hits;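 active = inhibition above about 50% at the single tested dose, limit read from the data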;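 note: plate controls were DMSO wells with enzyme for no effect and DMSO wells lacking enzyme for full effect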
# SENP8 block-1 = blocks human SENP8 cleavage of Nedd8 substrate | recombinant SENP8, Nedd8 substrate fluorescence | Q96LD8 | AID 602440 | inhibition, % at 20 µM | 360,000 compounds, 0.64% hits; in the data active = inhibition mostly above about 40%, no sharp cut-off; inactive = mostly below about 27%
# SENP7 block = inhibitors of human SENP7 protease | Q9BQF6 | recombinant SENP7, Z-RLRGG-aminoluciferin luminescence, 40 min | inhibition, % at 5 µM | 330,000 compounds, 1.5% hits | AID 434973;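 active = inhibition above about 50% at the single test dose, limit read from the data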;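 note: plate controls were DMSO with enzyme for no effect and no enzyme buffer wells for full effect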
# SENP8 block-2 = blocks the human protease SENP8. 330,000 compounds, 1.2% hits. inhibition, % at 10 µM. AID 2540. Q96LD8. purified SENP8, Z-RLRGG-aminoluciferin cleavage, luminescence; in the data active = inhibition above about 50%
# SENP8 conf = confirmation of human SENP8 protease inhibitors; shares compounds with SENP7 block; 6,200 compounds, 40% hits; Recombinant SENP8, Z-RLRGG-aminoluciferin luminescence, 60 min; inhibition, % at 12.5 µM;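 active = mean inhibition across replicates above about 50%, limit read from the data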
# SENP6 confirm = confirmation of human SENP6 protease inhibitors | shares compounds with SENP7 block | recombinant SENP6, Z-RLRGG-aminoluciferin luminescence | inhibition, % at 12.5 µM | 6,200 compounds, 58% hits | AID 488915
# SENP7 conf = human SENP7 inhibition, confirmed; shares compounds with SENP7 block; 6,200 compounds, 69% hits; inhibition, % at 12.5 µM; AID 488917; recombinant SENP7, Z-RLRGG-aminoluciferin luminescence, 40 min
# Casp3 select = inhibits human caspase-3 in SENP selectivity test; 6,200 compounds, 60% hits; shares compounds with SENP7 block; inhibition, % at 12.5 µM; purified caspase-3, Z-DEVD-aminoluciferin luminescence, 60 min; AID 488918;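 active = mean inhibition above about 50%, limit read from the data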;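 note: plate controls were enzyme with DMSO for no effect and wells without caspase-3 for full effect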
# Target sequence (P42574 28-227 limits assumed): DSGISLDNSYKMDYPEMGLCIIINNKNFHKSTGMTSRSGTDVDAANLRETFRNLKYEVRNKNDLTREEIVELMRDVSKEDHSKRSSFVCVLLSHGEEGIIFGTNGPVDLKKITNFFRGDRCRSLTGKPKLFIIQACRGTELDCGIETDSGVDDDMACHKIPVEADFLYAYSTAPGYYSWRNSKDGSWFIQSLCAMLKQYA
# Luc interf = luminescence interference (SENP counter-screen); Pre-incubated SENP8/Z-RLRGG-aminoluciferin, luciferase luminescence interference; 6,200 compounds, 39% hits; shares compounds with SENP7 block; inhibition, % at 12.5 µM; AID 488919;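 active = mean inhibition above about 50% when retested at one dose, limit read from the data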;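 note: plate controls were DMSO wells with completed reaction for no effect and substrate without enzyme for full effect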
# Active calls of the source: *; i = inactive; . = not tested or not shown. This is a sample that favours compounds with a hit; in the whole collection about 2.5% have one here.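 Rule for the calls, unless noted: active = mean inhibition above about 50% in the one-dose retest (limit read from the data); inactive = the rest.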
SMILES,SENP1 FRET inh,SENP6 block,SENP8 block-1,SENP7 block,SENP8 block-2,SENP8 conf,SENP6 confirm,SENP7 conf,Casp3 select,Luc interf
Cc1cccc2cc(C(c3nnnn3CC3CCCO3)N3CCc4ccccc4C3)c(=O)[nH]c12 (stereo not given),.,67*,.,49,38,-1,27,6,9,3
COc1cc(OC)cc(-c2c(Sc3ccccc3)c3cc(-c4ccc(OC)c(OC)c4)ccc3n2C)c1,1,.,-346,.,.,.,.,.,.,.
Cc1cccc(Nc2nc3ccccc3s2)c1C,0,69*,16,83*,65*,-15,74*,94*,59*,29
COc1cc(/C=C2/C(=O)N(c3cccc(Br)c3)N=C2C)cc(OC)c1O,19,-14,61*,54*,2,8,16,7,4,6
N/C(=N\OC(=O)c1ccc2ccccc2c1)c1ccccc1Cl,1,73*,0,78*,68*,82*,81*,94*,71*,83*
CCCOc1ccc(C(=O)NC(=S)Nc2nc3ccccc3s2)cc1,-1,3,26,92*,-6,5,10,16,5,12
C#CCNC(=O)C1=C[C@H](c2ccc(Br)cc2)C[C@H](OCCCCO)O1,-3,-10,-6,-6,-9,.,.,.,.,.
CCc1ccc(C=C2SC(=S)N(CCCC(=O)Nc3ccc(C(=O)O)cc3)C2=O)cc1,2,.,13,.,.,.,.,.,.,.
c1ccc(Cn2c(-c3ccco3)nc3nc4ccccc4nc32)cc1,-40,89*,i,52*,75*,22,82*,96*,82*,8
N#C/C(=C(/O)COc1ccccc1)c1nc2ccccc2s1,2,1,5,-1,29,.,.,.,.,.
Brc1ccc(-c2nc(-c3ccccc3)no2)o1,4,90*,10,92*,85*,-4,87*,99*,70*,28
O=C(Nc1ccc(Br)cn1)c1ccc2ccccc2c1,3,-1,0,61*,-11,-9,-7,-2,8,3
CN(C)S(=O)(=O)c1ccc(Cl)c(NC(=O)C2CCN(S(=O)(=O)c3cccs3)CC2)c1,1,1,12,2,2,.,.,.,.,.
O=C1C(C=Nc2ccc(F)cc2)=C(O)c2ccccc21,3,76*,23,95*,74*,51*,54*,67*,66*,20
Cc1ccc(CNC(=O)c2ccc3c(=O)n(CC4CCCO4)c(=S)[nH]c3c2)cc1 (stereo not given),0,-15,9,14,-2,.,.,.,.,.
COc1ccc(C(=O)c2cc3cccc(OC)c3o2)cc1,2,84*,-16,83*,82*,88*,86*,97*,76*,66*
CN(Cc1ccccc1)S(=O)(=O)c1ccc(Cl)c(C(=O)NCc2ccc3c(c2)OCO3)c1,-1,-9,-4,-5,-12,.,.,.,.,.
Nc1cc(-c2ccc(Cl)cc2)nn1-c1ccccc1,-1,34,-2,63*,48,36,38,80*,53*,71*
CC(C)n1c(CSCc2ccc(Cl)cc2Cl)n[nH]c1=S,-1,-19,6,-13,-16,.,.,.,.,.
Cc1[nH]n(-c2ccccc2)c(=O)c1N=Nc1cccc(Cl)c1,0,-4,22,-14,-3,.,.,.,.,.
COc1ccc(-c2csc(-c3ccccc3)n2)c(OC)c1,-3,93*,-79,89*,84*,82*,91*,96*,74*,26
CCOC(=O)Cc1csc(NC(=O)CSc2ncnc3c2cnn3-c2ccc(OC)cc2)n1,-14,75*,-333,52*,71*,42,69*,59*,84*,12
C[C@H](CO)N1C[C@H](C)[C@@H](CN(C)C(=O)Nc2ccc3c(c2)OCO3)Oc2c(NC(=O)Cc3ccccc3)cccc2C1=O,-1,-19,2,6,-13,.,.,.,.,.
CC(C)=CCC/C(C)=C/CC/C(C)=C/CC/C(C)=C/CC1=C(C)C(=O)c2ccccc2C1=O,-27,13,-20,5,9,.,.,.,.,.
COc1ccc(OCc2nc3ccccc3[nH]2)cc1,1,72*,13,29,72*,39,76*,94*,90*,80*
SMILES,SENP1 FRET inh,SENP6 block,SENP8 block-1,SENP7 block,SENP8 block-2,SENP8 conf,SENP6 confirm,SENP7 conf,Casp3 select,Luc interf
CN1/C(=C\C=C2/SC(=S)NC2=O)C(C)(C)c2ccccc21,39,-7,28,3,-3,.,.,.,.,.
O=C(Nc1nc2c(s1)CCCC2)C1COc2ccccc2O1 (stereo not given),0,67*,20,59*,59*,75*,73*,92*,67*,32
Nc1ccc(C#Cc2ccc3sc4ccccc4c(=O)c3c2)cc1,-3,38,-35,11,2,.,.,.,.,.
COc1ccc(C(=O)CSc2nnc(CNC(=O)c3ccc(OC)c(OC)c3)n2C)cc1,1,-10,31,3,3,.,.,.,.,.
Cc1nc2ccccc2n1/N=C/c1ccc([N+](=O)[O-])s1,4,73*,34,11,33,-9,14,1,-3,-4
COc1ccc(C(C[N+](=O)[O-])c2c(C)[nH]n(-c3ccccc3)c2=O)cc1 (stereo not given),3,65*,84*,61*,48,18,60*,36,0,0
COC(=O)c1ccccc1NC(=O)c1cccnc1,2,18,10,-2,5,.,.,.,.,.
O=C1NC(=O)/C(=C\c2ccc(OCc3cccc(C(=O)O)c3)c(Cl)c2)N1,0,95*,-179,77*,90*,-16,93*,101*,30,71*
OCCN=Cc1c(O)[nH]c2ccccc12,3,-8,15,15,-1,.,.,.,.,.
O=C(O)c1cccc(NS(=O)(=O)c2ccc3c(c2)C(=O)c2ccccc2C3=O)c1,2,13,39,2,3,.,.,.,.,.
CCCNC(=O)CSc1nnc(-c2ccccc2Br)n1-c1cccc(C(F)(F)F)c1,1,-3,10,54*,-4,-2,0,-4,0,0
COC(=O)Cn1c2ccc(OC)cc2c2nc3ccccc3nc21,23,4,10,2,7,.,.,.,.,.
CC(=O)N=c1sc2ccccc2n1C,-1,4,14,-6,-6,.,.,.,.,.
CC(C)(C)c1ccc(OCCC(=O)NNC(=O)c2ccncc2)cc1,2,-27,9,-13,-22,.,.,.,.,.
